Compound activity from PubChem.
GASC1 inh: blocks human GASC-1 (KDM4C) demethylase activity | Q9H3R0 | GST-KDM4C 2-372, H3K9me3 peptide, LANCE TR-FRET | inhibition, % at 12.5 µM | 96,000 tested, 0.15% active;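 active = mean replicate inhibition above about 25%, with at least 55% of replicates also reaching it, limit read from the data, passing the limit was not always enough; inconclusive = only one of those two conditions met; inactive = neither condition met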
Target sequence (Q9H3R0 2-372 limits assumed): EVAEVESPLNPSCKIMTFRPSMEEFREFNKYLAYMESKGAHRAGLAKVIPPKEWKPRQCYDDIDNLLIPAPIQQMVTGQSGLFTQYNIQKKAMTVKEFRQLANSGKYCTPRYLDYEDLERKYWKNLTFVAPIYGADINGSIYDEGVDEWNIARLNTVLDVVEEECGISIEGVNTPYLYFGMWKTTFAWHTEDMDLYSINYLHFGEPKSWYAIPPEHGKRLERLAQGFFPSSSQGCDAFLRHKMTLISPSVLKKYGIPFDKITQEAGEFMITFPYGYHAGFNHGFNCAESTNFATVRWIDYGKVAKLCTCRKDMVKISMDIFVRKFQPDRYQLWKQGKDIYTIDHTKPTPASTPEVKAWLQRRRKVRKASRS
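material = GST-tagged GASC-1 (JMJD2C) catalytic fragment, aa 2-372 | amount = enzyme final amount 10 nM | medium = HEPES buffer, pH 7.5, plus ascorbate | also added = H3K9me3 peptide substrate, Fe(II), 2-oxoglutarate | dosing = single dose | times = 30 min demethylation and 1 h detection at room temperature | detection = LANCE TR-FRET | read-out basis = Fall in 671/618 emission ratio as inhibition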
Pf Dd2 growth: P. falciparum Dd2 growth inhibition | SYBR Green, 72 h; stronger effect = lower value | activity change, % at 10 µM | 94,000 tested, 2.3% active; in the data active = activity change below about -80%; inconclusive = no clear call, values can overlap the other calls
T cruzi growth-1: T. cruzi proliferation inhibition | T. cruzi beta-gal in NIH3T3, GalScreen luminescence, 90 h | inhibition, % at 8.34 µM | 77,000 tested, 5.9% active | AID 624255;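 active = mean inhibition above about 93%, with at least 55% of replicates each passing it, limit read from the data, passing the limit was not always enough; inconclusive = only one of those two conditions holds; inactive = neither condition holds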
IDH1 R132H inh: blocks human IDH1 R132H reductase activity; diaphorase/resazurin fluorescence, 60 min; 70,000 tested, 0.18% active; AID 624101; inhibition, % at 10 µM; in the data active = inhibition above about 34%; inconclusive = no clear call, values can overlap the other calls; inactive = below about 11%;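 note: 0% = DMSO and 100% = no enzyme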
Target sequence (O75874 whole entry R132H): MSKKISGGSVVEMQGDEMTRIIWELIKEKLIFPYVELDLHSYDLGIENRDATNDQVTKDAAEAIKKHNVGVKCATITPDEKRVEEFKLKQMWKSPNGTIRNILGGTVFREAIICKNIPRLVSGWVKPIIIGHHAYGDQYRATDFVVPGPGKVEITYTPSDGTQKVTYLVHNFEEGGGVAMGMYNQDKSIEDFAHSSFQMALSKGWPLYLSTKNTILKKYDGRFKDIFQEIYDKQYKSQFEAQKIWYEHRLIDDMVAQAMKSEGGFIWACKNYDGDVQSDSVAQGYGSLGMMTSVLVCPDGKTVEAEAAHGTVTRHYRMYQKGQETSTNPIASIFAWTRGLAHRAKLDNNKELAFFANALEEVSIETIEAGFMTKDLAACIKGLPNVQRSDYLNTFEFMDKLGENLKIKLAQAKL
T cruzi growth-2: inhibitors of T. cruzi proliferation. shares compounds with T cruzi growth-1. T. cruzi beta-gal in NIH3T3, GalScreen luminescence, 90 h. inhibition, % at 8.35 µM. 5,600 tested, 72% active. AID 651739;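 active = mean replicate inhibition above about 95% and at least 55% of replicates individually reaching it, limit read from the data; inconclusive = only one of the two criteria is met; inactive = neither criterion is met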
T cruzi growth-3: blocks T. cruzi growth in NIH3T3 host cells; AID 651740; shares compounds with T cruzi growth-1; inhibition, % at 2.09 µM; 5,600 tested, 21% active; T. cruzi beta-gal in NIH3T3, GalScreen luminescence, 90 h;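 active = mean inhibition above about 95%, with at least 55% of replicates also reaching it, limit read from the data; inconclusive = meets just one of the two conditions; inactive = meets neither condition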;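 note: plate controls were neutral control median for no effect and positive control median for full effect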
NIH3T3 tox: cytotoxicity in mouse NIH/3T3 fibroblasts. 5,600 tested, 14% active. cytotoxicity (signal decrease), % at 8.35 µM. shares compounds with T cruzi growth-1. NIH/3T3 viability, CellTiter-Glo ATP luminescence, 90 h;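 active = mean signal decrease across replicates above about 35% based on untreated-well scatter, with enough replicates individually passing, limit read from the data; inconclusive = no rule stated though some were filed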;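 note: 0% = median of neutral control wells and 100% = median of positive control wells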
3T3 cytotox 2: kills mouse NIH/3T3 fibroblasts; AID 651744; shares compounds with T cruzi growth-1; inhibition, % at 24.9 µM; 5,600 tested, 56% active; NIH/3T3 viability, CellTiter-Glo ATP luminescence, 90 h;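 active = mean loss of cell viability signal at or above a set limit, and enough replicates individually reaching it; inconclusive = meets only the mean limit or only the replicate share; inactive = meets neither condition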;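 note: 0% = median of neutral control wells and 100% = median of positive control wells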
An asterisk follows results filed as active; u = inconclusive; x = no result shown. Only some compounds are listed: those with a hit (about 5.8% of all), similar ones and a draw of the others.

SMILES | GASC1 inh | Pf Dd2 growth | T cruzi growth-1 | IDH1 R132H inh | T cruzi growth-2 | T cruzi growth-3 | NIH3T3 tox | 3T3 cytotox 2
O=C(Nc1cccc(F)c1)N[C@H]1CC[C@H](CCn2cc(Cc3ccccc3)nn2)O[C@H]1CO | -0.5 | 4.9 | 2.6 | 0.4 | x | x | x | x
COc1cccc(NC(=O)N(C)C[C@@H]2Oc3cc(C#Cc4ccncc4)ccc3S(=O)(=O)N([C@H](C)CO)C[C@H]2C)c1 | 0.7 | -55.0 | -55.0 | x | x | x | x | x
COc1ccccc1C#Cc1ccc2c(c1)O[C@@H](CN(C)Cc1ccncc1)[C@@H](C)CN([C@H](C)CO)S2(=O)=O | -0.6 | -78.3 | 98.0* | -5.4 | 101.8* | 104.0* | -7.6 | -16.0
CCCC#Cc1ccc([C@@H]2[C@@H](CO)N(C(=O)C3CCCC3)[C@H]2C#N)cc1 | 0.1 | -31.5 | 99.8* | x | 97.4* | 98.4* | -0.6 | 4.5
C[C@H]1CN([C@@H](C)CO)S(=O)(=O)c2ccc(-c3ccncc3)cc2O[C@H]1CN(C)Cc1ccccn1 | 0.8 | -11.9 | 103.4* | x | 96.7* | 86.0 | -0.4 | 28.4*
O=C(Nc1ccc(F)cc1)N1CCCCN2[C@H](CO)[C@H](c3ccc(C#CC4CC4)cc3)[C@@H]2C1 | -0.7 | 3.9 | 105.7* | x | 107.1* | 58.9 | 26.0 | 23.8
CCCC(=O)Nc1ccc2c(c1)C(=O)N(C)C[C@H](OC)[C@@H](C)CN(CCc1ccccc1)[C@@H](C)CO2 | 0.6 | -42.4 | 16.5 | 0.3 | x | x | x | x
CC(=O)N(C)C[C@@H]1[C@@H](c2ccc(-c3ccccc3)cc2)[C@H](CO)N1C(=O)C1CC1 | 0.7 | 11.6 | -23.8 | x | x | x | x | x
C/C=C/c1cnc2c(c1)C(=O)N([C@H](C)CO)C[C@H](C)[C@H](CN(C)Cc1ccccc1F)O2 | -2.5 | -65.9 | x | 0.2 | x | x | x | x
C[C@@H]1CN([C@@H](C)CO)C(=O)c2cc(NC(=O)Cc3cn(C)c4ccccc34)ccc2O[C@H]1CN(C)C(=O)Nc1ccccc1 | -0.4 | -12.4 | 2.2 | -19.0 | x | x | x | x
O=C(C[C@H]1CC[C@H]2[C@@H](COC[C@H](O)CN2Cc2cccc(Cl)c2)O1)Nc1nccs1 | -0.3 | -49.2 | 133.1* | x | u | 25.1 | 23.2 | 19.5
C[C@@H]1CN([C@@H](C)CO)C(=O)Cc2cc(NS(=O)(=O)c3ccc(Cl)cc3)ccc2O[C@H]1CN(C)Cc1ccc(Cl)c(Cl)c1 | -1.8 | -10.4 | u | 0.2 | 81.8 | 86.6 | 41.5* | 104.3*
O=S(=O)(c1ccc(F)cc1)N1CCCCN2[C@@H](CO)[C@H](c3ccc(C#CC4CC4)cc3)[C@@H]2C1 | 1.2 | -29.0 | u | x | 108.8* | 43.6 | 44.1* | 102.6*
COCC(=O)N(C)C[C@H]1Oc2cc(C#Cc3ccccc3)ccc2S(=O)(=O)N([C@@H](C)CO)C[C@@H]1C | -0.8 | -76.3 | 25.0 | 4.7 | x | x | x | x
C/C=C/c1cnc2c(c1)C(=O)N([C@H](C)CO)C[C@@H](C)[C@@H](CN(C)C(=O)NC1CCCCC1)O2 | 4.4 | 25.7 | 86.9 | -3.5 | x | x | x | x
C[C@@H]1CN([C@H](C)CO)S(=O)(=O)c2ccc(/C=C/c3ccccc3)cc2O[C@@H]1CN(C)C(=O)Nc1cccc(F)c1 | -2.0 | -66.0 | 124.1* | -3.0 | 101.4* | 108.3* | 22.2 | 29.6
COc1ccccc1CNC(=O)C[C@H]1C[C@@H]2c3cc(N(C)C)ccc3O[C@@H]2[C@@H](CO)O1 | 16.2 | -59.1 | 88.0 | -5.4 | x | x | x | x
C[C@H](CO)N1C[C@H](C)[C@@H](CN(C)C(=O)c2ccccc2F)Oc2ncc(C#Cc3cccc(F)c3)cc2C1=O | -1.5 | -86.8* | 98.9* | 0.6 | 103.4* | 36.2 | -10.8 | -10.4
C[C@H](NC(=O)C[C@@H]1C=C[C@H](NC(=O)Nc2ccc3c(c2)OCO3)[C@H](CO)O1)c1ccccc1 | 1.5 | 23.6 | 3.7 | -0.1 | x | x | x | x
Cc1ccc(-c2ccc3c(c2)O[C@@H](CN(C)C(=O)C2CCCCC2)[C@@H](C)CN([C@H](C)CO)S3(=O)=O)cc1 | -2.2 | -67.8 | 123.2* | x | 99.2* | 93.4 | 13.0 | 106.1*
C[C@@H]1CCCCO[C@@H](CN(C)CC2CCCCC2)[C@H](C)CN([C@@H](C)CO)C(=O)c2cc(NC(=O)NC3CCCCC3)ccc2O1 | -1.8 | -56.0 | 98.8* | 2.9 | 109.1* | 73.0 | -5.3 | 105.6*
COc1ccc2c3c(n(C)c2c1)[C@H](CO)N(C(=O)CN(C)C)CC31CCN(S(C)(=O)=O)CC1 | -0.3 | 49.6 | x | x | x | x | x | x
CO[C@@H]1CN(C)C(=O)c2ccc(NC(=O)C3CC3)cc2OC[C@H](C)N(C(=O)c2cccnc2)C[C@H]1C | 1.8 | 34.4 | 41.7 | 0.1 | x | x | x | x
N#Cc1cc2c(nc1SCC(=O)Nc1ccc(Cl)cc1)CCCCCC2 | x | x | x | 0.0 | x | x | x | x
Cc1nc(SCC(=O)Nc2ccc3ccccc3c2)n[nH]1 | x | x | x | -0.2 | x | x | x | x
SMILES | GASC1 inh | Pf Dd2 growth | T cruzi growth-1 | IDH1 R132H inh | T cruzi growth-2 | T cruzi growth-3 | NIH3T3 tox | 3T3 cytotox 2
CCCC#Cc1ccc([C@H]2[C@@H](C#N)N(C(=O)C3CCCC3)[C@@H]2CO)cc1 | -3.4 | -39.0 | 102.5* | x | 100.1* | 103.7* | -5.8 | 15.4
Cc1noc(C)c1S(=O)(=O)Nc1cccc2c1O[C@@H](CN(C)Cc1ccccc1)[C@@H](C)CN([C@@H](C)CO)C2=O | -1.6 | 30.6 | 1.5 | 1.7 | x | x | x | x
C[C@H](CO)N1C[C@H](C)[C@H](CN(C)Cc2cccc(C(=O)O)c2)Oc2cc(C3=CCCCC3)ccc2S1(=O)=O | 2.3 | -31.4 | 50.4 | x | x | x | x | x
C[C@H](CO)N1C[C@H](C)[C@@H](CN(C)C(=O)Nc2ccccc2)OCCCC[C@H](C)Oc2ccc(NC(=O)Nc3ccc(F)cc3)cc2C1=O | -0.4 | 16.8 | 100.1* | x | u | -21.9 | -10.5 | 24.0
O=C(c1ccc2c(c1)OCO2)N1C[C@@H]2[C@H](c3ccccc31)[C@@H](CO)N2C(=O)CC1CC1 | -2.6 | -15.7 | 38.6 | x | x | x | x | x
N#C[C@H]1[C@@H](c2ccc(C3=CCCCC3)cc2)[C@H](CO)N1C(=O)c1cccc(F)c1 | -1.1 | -5.8 | 94.0 | x | x | x | x | x
C[C@@H]1CN([C@@H](C)CO)C(=O)c2cc(NC(=O)Nc3ccc4c(c3)OCO4)ccc2O[C@@H](C)CCCCO[C@H]1CN(C)C | 0.3 | 9.2 | 100.4* | -0.5 | 112.1* | 7.8 | -2.6 | 5.5
COc1ccc(S(=O)(=O)Nc2ccc3c(c2)C(=O)N([C@H](C)CO)C[C@H](C)[C@@H](CN(C)S(=O)(=O)c2ccc(Cl)cc2)OCCCC[C@@H](C)O3)cc1 | -0.1 | -25.2 | 101.2* | 0.5 | 108.1* | 27.7 | 5.5 | 36.5*
CO[C@H]1CN(C)C(=O)c2ccc(NC(=O)Nc3ccc(Cl)cc3)cc2OC[C@@H](C)N(C(=O)Nc2c(C)noc2C)C[C@H]1C | -0.2 | 9.7 | 48.4 | -0.1 | x | x | x | x
